Results published in ChEMBL document CHEMBL3085754, “Clicking 3'-azidothymidine into novel potent inhibitors of human immunodeficiency virus” (J Med Chem, 2013).
Activity calls are given as the source filed them. No cut-off for these calls is given here.

What was measured:
[1] = test system: Human immunodeficiency virus 1; assay: Antiviral activity against Human immunodeficiency virus 1 3B infected in human CEM-SS cells assessed as inhibition of virus-induced cytopathic effect at 10 uM after 6 days by MTS assay relative to control; assay type: functional; conditions: 144 h
[2] = test system: CEM-SS; assay: Cytotoxicity against human CEM-SS cells assessed as cell viability at 10 uM after 6 days by MTS assay relative to control; assay type: cell-based; conditions: 144 h
[3] = test system: Human immunodeficiency virus 1; assay: Antiviral activity against NNRTI-resistant Human immunodeficiency virus 1; assay type: functional, organism-based
[4] = test system: Human immunodeficiency virus 1; assay: Antiviral activity against wild type Human immunodeficiency virus 1 expressing p24 infected in human HeLa P4/R5 cells preincubated for 16 hrs prior to virus infection measured after 48 hrs by beta-galactosidase-based single replication cycle assay; assay type: functional, organism-based; conditions: Human immunodeficiency virus 1, P4/R5
Summary of the method: (§1)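 P4R5 indicator cells express CD4, CXCR4, CCR5 and an HIV LTR-driven β-galactosidase reporter, and were kept in DMEM/10% FBS with puromycin. Cells were seeded at 5×10^3 per well and exposed to varying drug concentrations for 16 h. They were then inoculated with 25 ng HIV-1 p24 per well. Infection was quantified 48 h post-infection by fluorescence-based β-galactosidase detection.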

[5] = test system: Human immunodeficiency virus 1; assay: Ratio of EC50 for NNRTI-resistant Human immunodeficiency virus 1 to EC50 for wild type Human immunodeficiency virus 1 expressing p24; assay type: functional
[6] = test system: Human immunodeficiency virus 1; assay: Antiviral activity against wild type Human immunodeficiency virus 1 expressing p24 infected in human HeLa P4/R5 cells up to 10 uM preincubated for 16 hrs prior to virus infection measured after 48 hrs by beta-galactosidase-based single replication cycle assay; assay type: functional, organism-based; summary of the method: as §1
[7] = Therapeutic index, ratio of CC50 for human CEM-SS cells to EC50 for Human immunodeficiency virus 1 3B; assay type: cell-based; conditions: read-out: Ratio CC50/EC50
[8] = test system: CEM-SS; assay: Cytotoxicity against human CEM-SS cells assessed as cell viability after 6 days by MTS assay; assay type: cell-based; conditions: cem-ss, 144 h
[9] = test system: Human immunodeficiency virus 1; assay: Antiviral activity against Human immunodeficiency virus 1 3B infected in human CEM-SS cells assessed as inhibition of virus-induced cytopathic effect after 6 days by MTS assay; assay type: functional, organism-based; conditions: 144 h
[10] = target: Human immunodeficiency virus type 1 reverse transcriptase (Human immunodeficiency virus 1) (UniProt Q72547); assay: Binding affinity to HIV1 reverse transcriptase assessed as compound incorporation into DNA by primer extension assay
[11] = target: Human immunodeficiency virus type 1 reverse transcriptase (Human immunodeficiency virus 1, UniProt Q72547); assay: Inhibition of HIV1 reverse transcriptase-mediated [H3]TTP incorporation into poly(rA)-oligo(dT)16 DNA preincubated for 5 mins prior to primer/template and substrate addition by liquid scintillation spectrometric analysis
Summary of the method: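 10 nM wt HIV-1 RT preincubated 5 min with inhibitor in DMSO (1% final), then 40 nM poly(rA)-oligo(dT)16 and 10 μM [3H]TTP added. Buffer 50 mM Tris-HCl pH 8.0, 60 mM KCl, 10 mM MgCl2; 20 min at 37°C. Quenched with cold 10% TCA/20 mM pyrophosphate, glass-fibre filtered, washed with TCA and ethanol, incorporation counted by liquid scintillation.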

| SMILES | inhibition at 10 µM [1] [%] | Activity [2] [%] | also measured |
| --- | --- | --- | --- |
| COC(=O)C(Cc1ccc(OCc2cnnn2[C@H]2C[C@H](n3cc(C)c(=O)[nH]c3=O)O[C@@H]2CO)cc1)NC(=O)OC(C)(C)C (stereo not given in full) | 17 | 90 | – |
| Cc1cn([C@H]2C[C@H](n3nncc3C3(O)c4ccccc4-c4ccccc43)[C@@H](CO)O2)c(=O)[nH]c1=O | 0 | 97 | – |
| Cc1cn([C@H]2C[C@H](n3cc(COc4ccccc4)nn3)[C@@H](CO)O2)c(=O)[nH]c1=O | 7 | 85 | – |
| COc1ccc2cc(-c3cnnn3[C@H]3C[C@H](n4cc(C)c(=O)[nH]c4=O)O[C@@H]3CO)ccc2c1 | 43 | 100 | EC50 [3]: 1.8 µM; EC50 [4]: 4.1 µM; Ratio EC50 [5]: 0.4 |
| Cc1cn([C@H]2C[C@H](n3nncc3-c3ccnc4ccccc34)[C@@H](CO)O2)c(=O)[nH]c1=O | 74 | 94 | – |
| Cc1cn([C@H]2C[C@H](n3nncc3C3CCCCC3)[C@@H](CO)O2)c(=O)[nH]c1=O | 43 | 88 | Activity [6]: inactive |
| Cc1cn([C@H]2C[C@H](n3cc(C4CC4)nn3)[C@@H](CO)O2)c(=O)[nH]c1=O | 1 | 100 | – |
| Cc1cn([C@H]2C[C@H](n3nncc3COc3ccccc3)[C@@H](CO)O2)c(=O)[nH]c1=O | 51 | 100 | – |
| COc1ccc2ccc(OCc3cnnn3[C@H]3C[C@H](n4cc(C)c(=O)[nH]c4=O)O[C@@H]3CO)cc2c1 | 10 | 99 | – |
| Cc1cn([C@H]2C[C@H](n3nncc3-c3ccc(-c4ccccc4)cc3)[C@@H](CO)O2)c(=O)[nH]c1=O | 63 | 80 | Activity [6]: inactive |
| Cc1cn([C@H]2C[C@H](n3cc(CO)nn3)[C@@H](CO)O2)c(=O)[nH]c1=O | 5 | 100 | – |
| Cc1cn([C@H]2C[C@H](n3cc(-c4ccc(Cl)cc4)nn3)[C@@H](CO)O2)c(=O)[nH]c1=O | 0 | 100 | – |
| Cc1cn([C@H]2C[C@H](n3nncc3C3CC3)[C@@H](CO)O2)c(=O)[nH]c1=O | 17 | 100 | – |
| Cc1cn([C@H]2C[C@H](n3nncc3-c3ccc4[nH]ccc4c3)[C@@H](CO)O2)c(=O)[nH]c1=O | 12 | 82 | – |
| Cc1cn([C@H]2C[C@H](n3nncc3CO)[C@@H](CO)O2)c(=O)[nH]c1=O | 0 | 100 | – |
| Cc1cn([C@H]2C[C@H](n3nncc3-c3cc4ccccc4c4ccccc34)[C@@H](CO)O2)c(=O)[nH]c1=O | 100 | 100 | EC50 [4]: > 5 µM; selectivity ratio [7]: 210; CC50 [8]: 21 µM; EC50 [9]: 0.1 µM |
| Cc1cn([C@H]2C[C@H](n3cc(-c4ccc(-c5ccccc5)cc4)nn3)[C@@H](CO)O2)c(=O)[nH]c1=O | 91 | 88 | – |
| Cc1cn([C@H]2C[C@H](n3cc(-c4cccc5ccccc45)nn3)[C@@H](CO)O2)c(=O)[nH]c1=O | 1 | 100 | – |
| Cc1cn([C@H]2C[C@H](n3cc(-c4ccc5[nH]ccc5c4)nn3)[C@@H](CO)O2)c(=O)[nH]c1=O | 35 | 100 | – |
| COc1ccc2ccc(OCc3cn([C@H]4C[C@H](n5cc(C)c(=O)[nH]c5=O)O[C@@H]4CO)nn3)cc2c1 | 0 | 100 | – |
| Cc1cn([C@H]2C[C@H](n3cc(-c4cc5ccccc5c5ccccc45)nn3)[C@@H](CO)O2)c(=O)[nH]c1=O | 42 | 100 | EC50 [3]: 1 µM; EC50 [4]: 4.7 µM; Ratio EC50 [5]: 0.2 |
| Cc1cn([C@H]2C[C@H](n3nncc3-c3ccc4ccccc4c3)[C@@H](CO)O2)c(=O)[nH]c1=O | 37 | 100 | – |

| SMILES | inhibition at 10 µM [1] [%] | Activity [2] [%] | also measured |
| --- | --- | --- | --- |
| Cc1cn([C@H]2C[C@H](n3nncc3-c3ccc(Cl)cc3)[C@@H](CO)O2)c(=O)[nH]c1=O | 23 | 100 | – |
| Cc1cn([C@H]2C[C@H](n3cc(-c4ccc5ccccc5c4)nn3)[C@@H](CO)O2)c(=O)[nH]c1=O | 33 | 98 | EC50 [3]: 2.1 µM; EC50 [4]: 7.2 µM; Ratio EC50 [5]: 0.3 |
| Cc1cn([C@H]2C[C@H](n3cc(COc4ccc5ccccc5c4)nn3)[C@@H](CO)O2)c(=O)[nH]c1=O | 0 | 100 | – |
| Cc1cn([C@H]2C[C@H](n3cc(-c4ccc(Cl)c(Cl)c4)nn3)[C@@H](CO)O2)c(=O)[nH]c1=O | 6 | 100 | – |
| COc1ccc2cc(OCc3cnnn3[C@H]3C[C@H](n4cc(C)c(=O)[nH]c4=O)O[C@@H]3CO)ccc2c1 | 57 | 100 | Activity [6]: inactive |
| COc1ccc2cc(-c3cn([C@H]4C[C@H](n5cc(C)c(=O)[nH]c5=O)O[C@@H]4CO)nn3)ccc2c1 | 35 | 95 | – |
| COc1ccc2cc(OCc3cn([C@H]4C[C@H](n5cc(C)c(=O)[nH]c5=O)O[C@@H]4CO)nn3)ccc2c1 | 0 | 100 | – |
| Cc1cn([C@H]2C[C@H](n3nncc3-c3ccccc3)[C@@H](CO)O2)c(=O)[nH]c1=O | 44 | 100 | – |
| Cc1cn([C@H]2C[C@H](n3nncc3-c3ccc(Oc4ccccc4)cc3)[C@@H](CO)O2)c(=O)[nH]c1=O | 67 | 97 | Activity [6]: inactive |
| Cc1cn([C@H]2C[C@H](N=[N+]=[N-])[C@@H](COP(=O)(O)OP(=O)(O)OP(=O)(O)O)O2)c(=O)[nH]c1=O | – | – | Activity [10]: Active |
| Cc1cn([C@H]2C[C@H](n3nncc3COc3ccc4ccccc4c3)[C@@H](CO)O2)c(=O)[nH]c1=O | 88 | 95 | EC50 [3]: 2.4 µM; EC50 [4]: > 5 µM; selectivity ratio [7]: 37; CC50 [8]: 70 µM; Ratio EC50 [5]: <0.5; EC50 [9]: 1.9 µM |
| Cc1cn([C@H]2C[C@H](n3cc(-c4ccccc4)nn3)[C@@H](CO)O2)c(=O)[nH]c1=O | 24 | 100 | – |
| Cc1cn([C@H]2C[C@H](n3nncc3-c3cc4ccccc4c4ccccc34)[C@@H](COP(=O)(O)OP(=O)(O)OP(=O)(O)O)O2)c(=O)[nH]c1=O | – | – | IC50 [11]: 11.8 µM |
| Cc1cn([C@H]2C[C@H](O)[C@@H](COP(=O)(O)OP(=O)(O)OP(=O)(O)O)O2)c(=O)[nH]c1=O | – | – | Activity [10]: Active |
| Cc1cn([C@H]2C[C@H](n3cc(C4CCCCC4)nn3)[C@@H](CO)O2)c(=O)[nH]c1=O | 0 | 100 | – |
| Cc1cn([C@H]2C[C@H](n3cc(COc4cccc5ccccc45)nn3)[C@@H](CO)O2)c(=O)[nH]c1=O | 5 | 100 | – |
| Cc1cn([C@H]2C[C@H](n3cc(-c4ccnc5ccccc45)nn3)[C@@H](CO)O2)c(=O)[nH]c1=O | 44 | 100 | – |
| Cc1cn([C@H]2C[C@H](n3cc(-c4ccc(Oc5ccccc5)cc4)nn3)[C@@H](CO)O2)c(=O)[nH]c1=O | 0 | 100 | – |
| Cc1cn([C@H]2C[C@H](n3cc(C4(O)c5ccccc5-c5ccccc54)nn3)[C@@H](CO)O2)c(=O)[nH]c1=O | 11 | 100 | – |
| COC(=O)C(Cc1ccc(OCc2cn([C@H]3C[C@H](n4cc(C)c(=O)[nH]c4=O)O[C@@H]3CO)nn2)cc1)NC(=O)OC(C)(C)C (stereo not given in full) | 0 | 99 | – |
| Cc1cn([C@H]2C[C@H](n3nncc3-c3ccc(Cl)c(Cl)c3)[C@@H](CO)O2)c(=O)[nH]c1=O | 31 | 100 | Activity [6]: inactive |
| Cc1cn([C@H]2C[C@H](n3nncc3COc3cccc4ccccc34)[C@@H](CO)O2)c(=O)[nH]c1=O | 42 | 93 | Activity [6]: inactive |
